Tests used:
Settings in all cases: in vivo
Rattus norvegicus [1] = assay: Biodistribution in blood of immature femalee rat after 1 hr administration of 3 micro Ci (111 kBq) in the presence of (+E2); type: ADME, organism-based
Procedure, shortened: (§1)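 Immature female Long Evans rats (21–24 days, 45–70 g), unanesthetized in retention cages, given 3 µCi (111 kBq) 125I-labeled steroid i.v. via lateral tail vein. Vehicle was ethanol diluted in saline containing 1% Tween-80, giving 9% ethanol final. The blocking group received 60 µg unlabeled estradiol co-injected. Rats were killed under ether by axillary bleeding, and tissues were KCl-washed and gamma-counted. Data are %ID/g, mean ± SE, n=3–5.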

Rattus norvegicus [2] = assay: Biodistribution in uterus/spleen, muscle, lungs of immature female rat after 3 hour administration of 3 micro Ci (111 kBq) in the absence of 60 microg estradiol; type: ADME, organism-based
Procedure, shortened: (§2)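 Immature female Long Evans rats (21–24 days, 45–70 g), 3–5 per group, unanesthetized in retention cages, given 3 μCi (111 kBq) 125I-labeled steroid by lateral tail vein. Vehicle: ethanol diluted with saline containing 1% Tween-80, final ethanol 9%. +E2 group co-injected 60 μg unlabeled estradiol (1 h only). Killed under ether; tissues KCl-washed, weighed, gamma-counted. Output: %ID/g (mean, SE) and uterus to blood or nontarget (muscle, spleen, lungs) ratios.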

Rattus norvegicus [3] = assay: Biodistribution in uterus/blood of immature female rat after 12 hour administration of 3 micro Ci (111 kBq) in the absence of 60 microg estradiol; type: ADME, organism-based; procedure, shortened: as §2
Rattus norvegicus [4] = assay: Biodistribution in uterus/spleen, muscle, lungs of immature female rat after 5 hour administration of 3 micro Ci (111 kBq) in the absence of 60 microg estradiol; type: ADME, organism-based; procedure, shortened: as §2
Rattus norvegicus [5] = assay: Biodistribution in uterus/spleen, muscle, lungs of immature female rat after 1 hr administration of 3 micro Ci (111 kBq) in the absence of 60 microg estradiol; type: ADME, organism-based; procedure, shortened: as §2
Rattus norvegicus [6] = assay: Biodistribution in uterus/spleen, muscle, lungs of immature female rat after 1 hr administration of 3 micro Ci (111 kBq) in the presence of (+E2); type: ADME, organism-based; procedure, shortened: as §2
Rattus norvegicus [7] = assay: Biodistribution in uterus/spleen, muscle, lungs of immature female rat after 12 hour administration of 3 micro Ci (111 kBq) in the absence of 60 microg estradiol; type: ADME, organism-based; procedure, shortened: as §2
Rattus norvegicus [8] = assay: Biodistribution in liver of Iimmature female rat after 3 hour administration of 3 micro Ci (111 kBq) in the absence of 60 microg estradiol; type: ADME, organism-based; procedure, shortened: as §1
Rattus norvegicus [9] = assay: Biodistribution in thyroid of Immature Female rat after 3 hour administration of 3 micro Ci (111 kBq) in the absence of 60 microg estradiol; type: ADME, organism-based, Thyroid gland
Procedure, shortened: (§3)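 Immature female Long Evans rats (21–24 days, 45–70 g), three to five per group, given 125I-labeled steroid (3 μCi, 111 kBq) by lateral tail vein without anesthesia. Vehicle: ethanol diluted in saline with 1% Tween-80, final ethanol 9%, 0.22 μm filtered. +E2 groups received 60 μg unlabeled estradiol co-injected. Killed under ether at set times; tissues KCl-washed, blotted, weighed, gamma counted; %ID/g, mean with SE.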

Rattus norvegicus [10] = assay: Biodistribution in liver of Immature Female rat after 1 hr administration of 3 micro Ci (111 kBq) in the absence of 60 microg estradiol; type: ADME, organism-based; procedure, shortened: as §1
Rattus norvegicus [11] = assay: Biodistribution in lungs of Immature Female rat after 12 hour administration of 3 micro Ci (111 kBq) in the absence of 60 microg estradiol; type: ADME, organism-based, Lung; procedure, shortened: as §1
Rattus norvegicus [12] = assay: Biodistribution in thyroid of Immature Female rat after 12 hour administration of 3 micro Ci (111 kBq) in the absence of 60 microg estradiol; type: ADME, organism-based, Thyroid gland; procedure, shortened: as §3
Rattus norvegicus [13] = assay: Biodistribution in blood of Immature Female rat after 3 hour administration of 3 micro Ci (111 kBq) in the absence of 60 microg estradiol; type: ADME, organism-based; procedure, shortened: as §1
Rattus norvegicus [14] = assay: Biodistribution in kidney of Immature Female rat after 1 hr administration of 3 micro Ci (111 kBq) in the absence of 60 microg estradiol; type: ADME, organism-based; procedure, shortened: as §1
Rattus norvegicus [15] = assay: Biodistribution in kidney of Immature Female rat after 12 hour administration of 3 micro Ci (111 kBq) in the absence of 60 microg estradiol; type: ADME, organism-based; procedure, shortened: as §1
Rattus norvegicus [16] = assay: Biodistribution in uterus / blood of Immature Female rat after 3 hour administration of 3 micro Ci (111 kBq) in the absence of 60 microg estradiol; type: ADME, organism-based
Procedure, shortened: (§4)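 Same in vivo procedure: immature female Long Evans rats (21–24 days), three to five per group, 3 μCi (111 kBq) tracer i.v. via tail vein in 9% ethanol/saline/1% Tween-80, ± 60 μg estradiol co-injected at 1 h. Uterus %ID/g (gamma counting) divided by blood, or by nontarget organ (muscle, spleen, lungs), %ID/g to give ratios.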

Rattus norvegicus [17] = assay: Biodistribution in liver of Immature Female rat after 5 hour administration of 3 micro Ci (111 kBq) in the absence of 60 microg estradiol; type: ADME, organism-based; procedure, shortened: as §1
Rattus norvegicus [18] = assay: Biodistribution in uterus / spleen, muscle, lungs of Immature Female rat after 5 hour administration of 3 micro Ci (111 kBq) in the absence of 60 microg estradiol; type: ADME, organism-based; procedure, shortened: as §4
Rattus norvegicus [19] = assay: Biodistribution in muscle of Immature Female rat after 3 hour administration of 3 micro Ci (111 kBq) in the absence of 60 microg estradiol; type: ADME, organism-based, Muscle tissue; procedure, shortened: as §3
Rattus norvegicus [20] = assay: Biodistribution in fat of Immature Female rat after 1 hr administration of 3 micro Ci (111 kBq) in the absence of 60 microg estradiol; type: ADME, organism-based, Adipose tissue; procedure, shortened: as §1
Rattus norvegicus [21] = assay: Biodistribution in uterus / spleen, muscle, lungs of Immature Female rat after 1 hr administration of 3 micro Ci (111 kBq) in the presence of (+E2); type: ADME, organism-based; procedure, shortened: as §4
Rattus norvegicus [22] = assay: Biodistribution in uterus of Immature Female rat after 3 hour administration of 3 micro Ci (111 kBq) in the absence of 60 microg estradiol; type: ADME, organism-based; procedure, shortened: as §2
Rattus norvegicus [23] = assay: Biodistribution in uterus / spleen, muscle, lungs of Immature Female rat after 3 hour administration of 3 micro Ci (111 kBq) in the absence of 60 microg estradiol; type: ADME, organism-based; procedure, shortened: as §4
Rattus norvegicus [24] = assay: Biodistribution in lungs of Immature Female rat after 3 hour administration of 3 micro Ci (111 kBq) in the absence of 60 microg estradiol; type: ADME, organism-based, Lung; procedure, shortened: as §1
Rattus norvegicus [25] = assay: Biodistribution in fat of Immature Female rat after 3 hour administration of 3 micro Ci (111 kBq) in the absence of 60 microg estradiol; type: ADME, organism-based, Adipose tissue; procedure, shortened: as §1
Rattus norvegicus [26] = assay: Biodistribution in muscle of Immature Female rat after 12 hour administration of 3 micro Ci (111 kBq) in the absence of 60 microg estradiol; type: ADME, organism-based, Muscle tissue; procedure, shortened: as §3
Rattus norvegicus [27] = assay: Biodistribution in thyroid of Immature Female rat after 1 hr administration of 3 micro Ci (111 kBq) in the absence of 60 microg estradiol; type: ADME, organism-based, Thyroid gland; procedure, shortened: as §3
Rattus norvegicus [28] = assay: Biodistribution in spleen of Immature Female rat after 5 hour administration of 3 micro Ci (111 kBq) in the absence of 60 microg estradiol; type: ADME, organism-based; procedure, shortened: as §3
Rattus norvegicus [29] = assay: Biodistribution in uterus of Immature Female rat after 5 hour administration of 3 micro Ci (111 kBq) in the absence of 60 microg estradiol; type: ADME, organism-based; procedure, shortened: as §2
Rattus norvegicus [30] = assay: Biodistribution in liver of Immature Female rat after 12 hour administration of 3 micro Ci (111 kBq) in the absence of 60 microg estradiol; type: ADME, organism-based; procedure, shortened: as §1
Rattus norvegicus [31] = assay: Biodistribution in liver of Iimmature female rat after 1 hr administration of 3 micro Ci (111 kBq) in the presence of (+E2); type: ADME, organism-based; procedure, shortened: as §1

Structure (SMILES)	ID/g (Rattus norvegicus [9]) [%]	ID/g (Rattus norvegicus [10]) [%]	ID/g (Rattus norvegicus [11]) [%]	ID/g (Rattus norvegicus [12]) [%]	ID/g (Rattus norvegicus [13]) [%]	ID/g (Rattus norvegicus [14]) [%]	ID/g (Rattus norvegicus [15]) [%]	ID/g (Rattus norvegicus [16]) [%]	ID/g (Rattus norvegicus [17]) [%]	ID/g (Rattus norvegicus [18]) [%]	ID/g (Rattus norvegicus [19]) [%]	ID/g (Rattus norvegicus [20]) [%]	ID/g (Rattus norvegicus [21]) [%]	ID/g (Rattus norvegicus [22]) [%]	ID/g (Rattus norvegicus [23]) [%]	ID/g (Rattus norvegicus [24]) [%]	ID/g (Rattus norvegicus [25]) [%]	ID/g (Rattus norvegicus [26]) [%]	ID/g (Rattus norvegicus [27]) [%]	ID/g (Rattus norvegicus [28]) [%]	further results
CO[C@H]1C[C@@]2(C)[C@@H](CC[C@@]2(O)/C=C\I)[C@@H]2CCc3c(ccc(O)c3F)[C@H]21																					ID/g (Rattus norvegicus [1]): 0.81%
C[C@]12CC[C@@H]3c4cc(F)c(O)cc4CC[C@H]3[C@@H]1CC[C@@]2(O)/C=C/I																					ID/g (Rattus norvegicus [2]): 1.49%; ID/g (Rattus norvegicus [3]): 0.92%; ID/g (Rattus norvegicus [4]): 1.14%; ID/g (Rattus norvegicus [5]): 1.42%; ID/g (Rattus norvegicus [6]): 0.81%; ID/g (Rattus norvegicus [7]): 1.25%; ID/g (Rattus norvegicus [8]): 2.87%
CO[C@H]1C[C@@]2(C)[C@@H](CC[C@@]2(O)/C=C\I)[C@@H]2CCc3cc(O)c(F)cc3[C@H]21	882	2.04	0.13	1899	0.45	1.56	0.29	21.19	1.12	25.79	0.38	1.71	0.64	9.59	21.65	0.54	1.15	0.1	217	0.38	ID/g (Rattus norvegicus [29]): 8.81%; ID/g (Rattus norvegicus [30]): 0.65%
CO[C@H]1C[C@@]2(C)[C@@H](CC[C@@]2(O)/C=C/I)[C@@H]2CCc3c(ccc(O)c3F)[C@H]21	126	3.32	0.3	475	0.26	2.03	0.49	44.23	2.72	26.5	0.56	2.68	1.02	10.45	16.64	0.69	2.04	0.25	61	0.39	ID/g (Rattus norvegicus [29]): 12.04%; ID/g (Rattus norvegicus [30]): 2.28%
CO[C@H]1C[C@@]2(C)[C@@H](CC[C@@]2(O)/C=C/I)[C@@H]2CCc3cc(O)c(F)cc3[C@H]21																					ID/g (Rattus norvegicus [31]): 4.4%
